The values that follow come from ChEMBL document CHEMBL4680100, “Revisiting the SAR of the Antischistosomal Aryl Hydantoin (Ro 13-3978)” (J Med Chem, 2016).

Structures are written as SMILES. Values after ≈ are worked out from the molar mass of the structure shown.

Data set [1] in a line: Octanol/water partition coefficient, logD of the compound at pH 7.4 by HPLC analysis.
Data set [2] is described as follows: Kinetic solubility of compound at pH 6.5 phosphate buffer by nephelometry. The data set is classed as physicochemical. The following applies: read-out: Kinetic_solubility.
Another data set has as its system Schistosoma mansoni. The data set can be described thus: Antischistosomal activity against Schistosoma mansoni infected in NMRI mouse assessed as reduction in total worm burden at 100 mg/kg, po administered as single dose starting on day 49 post-infection and measured at 28 days post treatment relative to control. The data set is classed as functional. On the set-up: scale not given: the % may be the effect or the level left. As to conditions: time 28 day. A digest of the protocol:
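S. mansoni-infected NMRI mice treated on day 49 post-infection with a single oral dose, dissolved or suspended in 7% v/v Tween 80, 3% v/v ethanol (10 mL/kg), five mice per group. Sacrificed and dissected 28 d post-treatment; worms counted to give total worm burden reduction versus untreated controls. Kruskal–Wallis test on medians, treatment versus control.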

The nature of data set [3]: Kinetic solubility of the compound in 0.01 M HCl at pH 2 by nephelometry. In kind it is physicochemical. The following applies: read-out: Kinetic_solubility.
A short description of data set [4]: Intrinsic clearance in mouse liver microsome in presence of NADPH-regenerating system incubated over 60 mins by LC-MS analysis. The following applies: microsomes, 1 h. In general terms: Liver microsomes are vesicles of endoplasmic reticulum, rich in cytochrome P450 enzymes.
The next data set deals with T1, Androgen receptor (Homo sapiens, UniProt P10275).
T1 sequence (P10275 whole entry): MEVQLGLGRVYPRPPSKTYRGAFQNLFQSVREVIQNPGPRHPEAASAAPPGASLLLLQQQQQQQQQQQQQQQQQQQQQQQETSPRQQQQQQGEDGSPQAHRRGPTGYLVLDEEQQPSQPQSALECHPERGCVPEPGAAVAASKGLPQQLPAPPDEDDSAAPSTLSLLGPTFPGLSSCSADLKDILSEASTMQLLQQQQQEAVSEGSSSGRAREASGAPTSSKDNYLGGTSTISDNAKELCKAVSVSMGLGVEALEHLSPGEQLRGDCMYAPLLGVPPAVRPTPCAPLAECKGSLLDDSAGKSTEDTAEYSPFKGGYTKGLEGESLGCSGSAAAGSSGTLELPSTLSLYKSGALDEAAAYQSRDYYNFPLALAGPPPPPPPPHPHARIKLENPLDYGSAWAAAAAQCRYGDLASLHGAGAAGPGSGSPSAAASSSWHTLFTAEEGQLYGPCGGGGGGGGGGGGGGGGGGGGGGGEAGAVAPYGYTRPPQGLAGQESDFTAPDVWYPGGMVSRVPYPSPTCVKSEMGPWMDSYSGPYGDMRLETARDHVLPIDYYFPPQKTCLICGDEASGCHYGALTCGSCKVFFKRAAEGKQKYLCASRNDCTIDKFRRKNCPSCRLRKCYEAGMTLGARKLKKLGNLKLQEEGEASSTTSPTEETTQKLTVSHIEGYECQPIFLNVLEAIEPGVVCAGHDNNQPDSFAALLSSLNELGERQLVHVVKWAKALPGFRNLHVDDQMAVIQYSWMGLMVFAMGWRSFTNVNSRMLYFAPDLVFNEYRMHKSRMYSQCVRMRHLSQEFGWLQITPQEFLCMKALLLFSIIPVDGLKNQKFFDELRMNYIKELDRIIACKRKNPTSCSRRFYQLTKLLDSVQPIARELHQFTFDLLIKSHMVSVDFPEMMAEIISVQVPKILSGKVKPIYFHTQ

Data set [5] is described as follows: Intrinsic clearance in human liver microsome in presence of NADPH-regenerating system incubated over 60 mins by LC-MS analysis. The following applies: microsomes, 1 h.
For a further data set, the system named is L6. The data set can be described thus: Cytotoxicity against rat L6 cells assessed as reduction in cell viability at up to 30 uM. The data set is classed as cell-based.
Another data set addresses Albumin (Homo sapiens, UniProt P02768). The data set can be described thus: Protein binding in immobilized human serum albumin by HPLC analysis. In kind it is ADME. The following applies: isolated protein. A digest of the protocol:
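Binding estimated from gradient HPLC retention on a human albumin column, correlated against standard compounds of known protein binding.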

Chain of Albumin (P02768 whole entry): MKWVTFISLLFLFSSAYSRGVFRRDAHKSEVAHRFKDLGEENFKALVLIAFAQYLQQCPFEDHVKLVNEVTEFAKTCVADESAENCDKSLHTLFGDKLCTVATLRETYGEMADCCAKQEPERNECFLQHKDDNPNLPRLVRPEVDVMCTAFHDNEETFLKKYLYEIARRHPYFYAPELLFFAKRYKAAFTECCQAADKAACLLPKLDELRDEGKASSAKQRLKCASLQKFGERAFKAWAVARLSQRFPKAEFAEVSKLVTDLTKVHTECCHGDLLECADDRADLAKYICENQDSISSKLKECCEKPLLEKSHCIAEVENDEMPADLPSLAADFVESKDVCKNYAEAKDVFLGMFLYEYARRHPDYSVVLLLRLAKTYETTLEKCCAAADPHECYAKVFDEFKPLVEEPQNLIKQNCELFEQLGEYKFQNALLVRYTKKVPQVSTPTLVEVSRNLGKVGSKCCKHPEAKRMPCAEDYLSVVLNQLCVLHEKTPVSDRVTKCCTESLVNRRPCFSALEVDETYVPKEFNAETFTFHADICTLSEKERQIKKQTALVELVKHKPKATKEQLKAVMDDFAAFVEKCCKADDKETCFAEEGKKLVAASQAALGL

The logD is the decadic logarithm of the distribution of all forms, ionised or not, between an organic phase and buffer at a given pH. The term IC50 denotes the concentration needed to halve the response being measured. With `CC(C)(NC(=O)Nc1ccc(F)c(C(F)(F)F)c1)C(=O)O`, in data set [1], the logD is 1.1. Moreover, the values for the solubility kinetic in data set [2] and in data set [3] were above 100 µg/mL and 25 µg/mL (≈ 81.1 µM), respectively. The Activity with Schistosoma mansoni is 67%; with L6 it was “Non-Toxic”. The CLH in data set [4] and in data set [5] was below 7 µL/min/mg each time. Inhibition on Androgen receptor was half-maximal at 3.1 µM (IC50). In addition, at Albumin, the PPB is recorded as 94.3%.

The compound `CC1(C)NC(=O)N(Cc2ccc(F)c(C(F)(F)F)c2)C1=O` came in with a logD in data set [1] of 2.9. In addition, the solubility kinetic was above 100 µg/mL in [2] and 50 µg/mL (≈ 164 µM) in [3]. The Activity in the data set with Schistosoma mansoni is listed as 56%; with L6, “Non-Toxic”. The results for the CLH in data set [4] and in [5] were 11 µL/min/mg and 17 µL/min/mg, respectively. Also, the IC50 against Androgen receptor worked out at 4.2 µM. This compound also returned a PPB at Albumin of 82.1%.

As to `O=C1NC2(CCCCC2)C(=O)N1c1ccc(F)c(C(F)(F)F)c1`, the logD in [1] is 3.5. Besides, the solubility kinetic in [2] and in [3] was 3.1 µg/mL (≈ 9.39 µM) each time. For the same compound, the results for the Activity in the data set with Schistosoma mansoni and in the data set on L6 were 42% and “Non-Toxic”, respectively. Also, the CLH in [4] was 122 µL/min/mg; in [5], 25 µL/min/mg. In addition, it took 4.2 µM to reach half-maximal inhibition on Androgen receptor (IC50). Also, the PPB at Albumin is 74.9%.

In data set [1], `CC1(C)NC(=O)C(c2ccc(F)c(C(F)(F)F)c2)C1=O` (stereo not drawn) gave a log distribution coefficient (logD) of 0.5. Moreover, the solubility kinetic in data set [2] was above 100 µg/mL; in data set [3] it was 25 µg/mL (≈ 86.4 µM). For the same compound, the Activity in the data set on Schistosoma mansoni was 0%; with L6 it was “Non-Toxic”. Also, the CLH in [4] and in data set [5] was below 7 µL/min/mg each time. The compound further had an IC50 at Androgen receptor above 10 µM. This compound also showed a PPB at Albumin of 93.3%.

`CC1(C)C(=O)N(c2ccc(F)c(C(F)(F)F)c2)C(=O)N1CC#N`: in data set [1], the logD turned out to be 3.4. Besides, the solubility kinetic in data set [2] and in data set [3] was 25 µg/mL (≈ 75.9 µM) each time. The figures for the Activity in the data set with Schistosoma mansoni and in the data set with L6 were 91% and “Non-Toxic”, respectively. Further, the IC50 at Androgen receptor is 0.29 µM. The PPB at Albumin worked out at 48.2%.

Turning to `CC1(C)CNC(=O)N(c2ccc(F)c(C(F)(F)F)c2)C1=O`, in data set [1], the pH-dependent lipophilicity (logD) was found to be 2.5. Besides, the solubility kinetic in [2] and in data set [3] was 12.5 µg/mL (≈ 41.1 µM) in each case. For the same compound, the Activity in the data set on Schistosoma mansoni is given as 19%; in the data set with L6 it was “Non-Toxic”. The CLH in [4] worked out at 15 µL/min/mg; in data set [5] it was 9 µL/min/mg. This compound also yielded an IC50 on Androgen receptor of 6.9 µM. Further, at Albumin, the PPB is listed as 21.5%.

Take `CC1(C)CN(c2ccc(F)c(C(F)(F)F)c2)C(=O)N1`: the logD in data set [1] came out at 3.2. Besides, the solubility kinetic in [2] and in data set [3] was 12.5 µg/mL (≈ 45.3 µM) each time. The Activity with Schistosoma mansoni is given as 59%; in the data set with L6 it was “Non-Toxic”. Moreover, the CLH in data set [4] was 30 µL/min/mg; in data set [5] it was below 7 µL/min/mg. This compound also showed a 50% inhibitory concentration (IC50) at Androgen receptor of 8.1 µM. This compound also came in with a PPB at Albumin of 78.3%.

In data set [1], `O=C1C2CCCN2C(=O)N1c1ccc(F)c(C(F)(F)F)c1` (stereo not drawn) yielded a pH-dependent lipophilicity (logD) of 3. Also, the solubility kinetic in data set [2] and in data set [3] was 25 µg/mL (≈ 82.7 µM) in each case. Also, the results for the Activity with Schistosoma mansoni and in the data set on L6 were 0% and “Non-Toxic”, respectively. Further, the CLH in [4] was 144 µL/min/mg; in data set [5] it was 30 µL/min/mg. The IC50 on Androgen receptor turned out to be 3.5 µM. This compound also gave a PPB at Albumin of 46%.

For `CC1(C)NC(=O)N(c2ccncc2)C1=O`, the solubility kinetic was above 100 µg/mL in [2] and 50 µg/mL (≈ 244 µM) in data set [3]. Also, the Activity is given as 1.8% in the data set on Schistosoma mansoni and “Non-Toxic” with L6. The figures for the CLH in data set [4] and in data set [5] were 11 µL/min/mg and below 7 µL/min/mg, respectively. At Androgen receptor, this compound showed an IC50 of 3.8 µM. This compound also displayed a PPB at Albumin of 6.7%.

Turning to `CC1(C)C(=O)NC(=O)N1c1ccc(F)c(C(F)(F)F)c1`, in [1], the log distribution coefficient (logD) stood at 2.5. In addition, the solubility kinetic in data set [2] and in data set [3] was 25 µg/mL (≈ 86.1 µM) throughout. In addition, the Activity in the data set on Schistosoma mansoni is listed as 0%; in the data set on L6, “Non-Toxic”. In addition, the CLH in data set [4] and in [5] was below 7 µL/min/mg each time. The same compound registered an IC50 on Androgen receptor of 2.8 µM. The PPB on Albumin came out at 67.1%.

In data set [1], `CC1(C)CC(=O)N(c2ccc(F)c(C(F)(F)F)c2)C1=O` had a log distribution coefficient (logD) of 3.4. Besides, the solubility kinetic in [2] and in data set [3] was 12.5 µg/mL (≈ 43.2 µM) in each case. Also, the Activity is listed as 42% in the data set on Schistosoma mansoni and “Non-Toxic” in the data set on L6. Besides, the CLH in [4] turned out to be 10 µL/min/mg; in [5] it was 11 µL/min/mg. Further, half-maximal inhibition on Androgen receptor (IC50) required 0.91 µM. The PPB on Albumin is 42.5%.

In the case of `CC1(C)OC(=O)N(c2ccc(F)c(C(F)(F)F)c2)C1=O`, the pH-dependent lipophilicity (logD) in data set [1] came to 3.7. Besides, the solubility kinetic in [2] and in [3] was 3.1 µg/mL (≈ 10.6 µM) in each case. The Activity in the data set with Schistosoma mansoni is 11%; in the data set with L6, “Non-Toxic”. Besides, the CLH in [4] and in [5] was 12 µL/min/mg throughout. This compound registered an IC50 against Androgen receptor of 2.1 µM. The same compound displayed a PPB on Albumin of 58.1%.

`O=C1CNC(=O)N1c1ccc(F)c(C(F)(F)F)c1` had a logD in data set [1] of 2. The solubility kinetic in data set [2] and in [3] was above 100 µg/mL in each case. Besides, the Activity with Schistosoma mansoni is reported as 0%; in the data set on L6 it was “Non-Toxic”. In addition, the results for the CLH in data set [4] and in data set [5] were 13 µL/min/mg and below 7 µL/min/mg, respectively. Further, on Androgen receptor, the concentration for half-maximal inhibition (IC50) is 0.26 µM. Also, at Albumin, the PPB came out at 43.6%.

Compound `CC1(CO)NC(=O)N(c2ccc(F)c(C(F)(F)F)c2)C1=O` (stereo not drawn) came in with a logD in [1] of 1.9. Moreover, the solubility kinetic in data set [2] and in data set [3] was 25 µg/mL (≈ 81.6 µM) throughout. For the same compound, the Activity in the data set on Schistosoma mansoni is 0%; in the data set on L6, “Non-Toxic”. The CLH in data set [4] and in data set [5] was below 7 µL/min/mg throughout. Further, 4.8 µM corresponded to half-maximal inhibition against Androgen receptor (IC50). This compound also yielded a PPB at Albumin of 34.3%.

On to `CC1(C)CC(=O)N(c2ccc(F)c(C(F)(F)F)c2)C(=O)N1`, for which, in data set [1], the logD worked out at 2.4. For the same compound, the solubility kinetic in [2] and in data set [3] was 25 µg/mL (≈ 82.2 µM) each time. The Activity in the data set on Schistosoma mansoni is listed as 51%; in the data set with L6, “Non-Toxic”. Further, the CLH in data set [4] and in data set [5] was below 7 µL/min/mg in each case. This compound gave an IC50 on Androgen receptor above 10 µM. Further, the PPB on Albumin is 15%.

In data set [1], `CC1(C)NC(=O)N(c2ccc([N+](=O)[O-])c(C(F)(F)F)c2)C1=O` [NILUTAMIDE] gave a log distribution coefficient (logD) of 3. For the same compound, the solubility kinetic in data set [2] and in [3] was 50 µg/mL (≈ 158 µM) each time. For the same compound, the Activity with Schistosoma mansoni is 31%. Moreover, the CLH in data set [4] and in [5] was below 7 µL/min/mg in each case. For the same compound, the PPB on Albumin turned out to be 70.3%.

Compound `O=C(C1CCCCC1)N1CC(=O)N2CCc3ccccc3C2C1` (stereo not drawn) [PRAZIQUANTEL] gave a logD in data set [1] of 3. The solubility kinetic in [2] and in data set [3] was above 100 µg/mL throughout. Moreover, the Activity in the data set with Schistosoma mansoni was found to be 18%.
